From BindingDB's records for doi:10.1021/acs.jmedchem.5b00162 (University of Montreal, 2015)

What was measured:
Urotensin-2 receptor [1] = target: T1, Urotensin-2 receptor (Rattus norvegicus, UniProt P49684); experiment: Modulation of urotensin-2 receptor in Sprague-Dawley rat thoracic aortic ring assessed as urotensin-2 related peptide pEC50 for induction of aortic ring contraction at 10 uM preincubated for 15 mins followed by urotensin-2 related peptide addition (Rvb = 7.89 +/- 0.08 no unit)
T1 sequence (P49684 whole entry): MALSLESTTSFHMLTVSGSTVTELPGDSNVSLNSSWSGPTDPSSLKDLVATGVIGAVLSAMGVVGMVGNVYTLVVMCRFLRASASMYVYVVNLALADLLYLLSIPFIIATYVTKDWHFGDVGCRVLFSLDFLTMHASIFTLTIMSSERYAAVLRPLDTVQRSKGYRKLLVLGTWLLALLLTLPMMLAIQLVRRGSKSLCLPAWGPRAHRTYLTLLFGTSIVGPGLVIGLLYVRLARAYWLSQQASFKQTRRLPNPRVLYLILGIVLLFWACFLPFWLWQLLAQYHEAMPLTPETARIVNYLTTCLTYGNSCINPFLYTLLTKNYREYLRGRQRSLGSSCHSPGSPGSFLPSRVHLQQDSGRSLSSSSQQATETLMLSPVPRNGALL

Urotensin-2 receptor [2] = target: T1, Urotensin-2 receptor; experiment: Modulation of urotensin-2 receptor in Sprague-Dawley rat thoracic aortic ring assessed as human urotensin-2 EC50 for induction of aortic ring contraction at 10 uM preincubated for 15 mins followed by human urotensin-2 addition (Rvb = 1.9 nM)
In short: (§1)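 Thoracic aortic rings from adult male Sprague-Dawley rats (250–300 g, killed by CO2). Rings were exposed to test compound for 15 min, then cumulative hUII concentration-response curves were run (10-10–3.10-6 M). Contraction is expressed as % of the 40 mM KCl response, with KCl given at the start and end. EC50/pEC50/Emax come from a variable-slope sigmoidal fit. At least triplicate.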

Urotensin-2 receptor [3] = target: T1, Urotensin-2 receptor; experiment: Modulation of urotensin-2 receptor in Sprague-Dawley rat thoracic aortic ring assessed as urotensin-2 related peptide EC50 for induction of aortic ring contraction at 10 uM preincubated for 15 mins followed by urotensin-2 related peptide addition (Rvb = 13 nM)
Urotensin-2 receptor [4] = target: T1, Urotensin-2 receptor; experiment: Modulation of urotensin-2 receptor in Sprague-Dawley rat thoracic aortic ring assessed as human urotensin-2 pEC50 for induction of aortic ring contraction at 10 uM preincubated for 15 mins followed by human urotensin-2 addition (Rvb = 8.71 +/- 0.08 no unit); in short: as §1
[5] = Modulation of urotensin-2 receptor in Sprague-Dawley rat thoracic aortic ring assessed as human urotensin-2 EC50 for induction of aortic ring contraction at 15 uM preincubated for 15 mins followed by human urotensin-2 addition (Rvb = 1.9 nM)
[6] = Modulation of urotensin-2 receptor in Sprague-Dawley rat thoracic aortic ring assessed as human urotensin-2 pEC50 for induction of aortic ring contraction at 15 uM preincubated for 15 mins followed by human urotensin-2 addition (Rvb = 8.71 +/- 0.08 no unit)
[7] = Modulation of urotensin-2 receptor in Sprague-Dawley rat thoracic aortic ring assessed as urotensin-2 related peptide EC50 for induction of aortic ring contraction at 15 uM preincubated for 15 mins followed by urotensin-2 related peptide addition (Rvb = 13 nM)
[8] = Modulation of urotensin-2 receptor in Sprague-Dawley rat thoracic aortic ring assessed as urotensin-2 related peptide pEC50 for induction of aortic ring contraction at 15 uM preincubated for 15 mins followed by urotensin-2 related peptide addition (Rvb = 7.89 +/- 0.08 no unit)
[9] = Modulation of urotensin-2 receptor in Sprague-Dawley rat thoracic aortic ring assessed as human urotensin-2 EC50 for induction of aortic ring contraction at 8 uM preincubated for 15 mins followed by human urotensin-2 addition (Rvb = 1.9 nM)
[10] = Modulation of urotensin-2 receptor in Sprague-Dawley rat thoracic aortic ring assessed as human urotensin-2 pEC50 for induction of aortic ring contraction at 8 uM preincubated for 15 mins followed by human urotensin-2 addition (Rvb = 8.71 +/- 0.08 no unit)
[11] = Modulation of urotensin-2 receptor in Sprague-Dawley rat thoracic aortic ring assessed as urotensin-2 related peptide EC50 for induction of aortic ring contraction at 8 uM preincubated for 15 mins followed by urotensin-2 related peptide addition (Rvb = 13 nM)
[12] = Modulation of urotensin-2 receptor in Sprague-Dawley rat thoracic aortic ring assessed as urotensin-2 related peptide pEC50 for induction of aortic ring contraction at 8 uM preincubated for 15 mins followed by urotensin-2 related peptide addition (Rvb = 7.89 +/- 0.08 no unit)
Urotensin-2 receptor [13] = target: T1, Urotensin-2 receptor; experiment: Modulation of urotensin-2 receptor in Sprague-Dawley rat thoracic aortic ring assessed as urotensin-2 related peptide pEC50 for induction of aortic ring contraction at 11 uM preincubated for 15 mins followed by urotensin-2 related peptide addition (Rvb = 7.89 +/- 0.08 no unit)
Urotensin-2 receptor [14] = target: T1, Urotensin-2 receptor; experiment: Modulation of urotensin-2 receptor in Sprague-Dawley rat thoracic aortic ring assessed as human urotensin-2 EC50 for induction of aortic ring contraction at 11 uM preincubated for 15 mins followed by human urotensin-2 addition (Rvb = 1.9 nM)
Urotensin-2 receptor [15] = target: T1, Urotensin-2 receptor; experiment: Modulation of urotensin-2 receptor in Sprague-Dawley rat thoracic aortic ring assessed as human urotensin-2 pEC50 for induction of aortic ring contraction at 11 uM preincubated for 15 mins followed by human urotensin-2 addition (Rvb = 8.71 +/- 0.08 no unit)
Urotensin-2 receptor [16] = target: T1, Urotensin-2 receptor; experiment: Modulation of urotensin-2 receptor in Sprague-Dawley rat thoracic aortic ring assessed as urotensin-2 related peptide EC50 for induction of aortic ring contraction at 11 uM preincubated for 15 mins followed by urotensin-2 related peptide addition (Rvb = 13 nM)
Urotensin-2 receptor [17] = target: T1, Urotensin-2 receptor; experiment: Modulation of urotensin-2 receptor in Sprague-Dawley rat thoracic aortic ring assessed as urotensin-2 related peptide pEC50 for induction of aortic ring contraction at 14 uM preincubated for 15 mins followed by urotensin-2 related peptide addition (Rvb = 7.89 +/- 0.08 no unit)
Urotensin-2 receptor [18] = target: T1, Urotensin-2 receptor; experiment: Modulation of urotensin-2 receptor in Sprague-Dawley rat thoracic aortic ring assessed as human urotensin-2 EC50 for induction of aortic ring contraction at 14 uM preincubated for 15 mins followed by human urotensin-2 addition (Rvb = 1.9 nM)
Urotensin-2 receptor [19] = target: T1, Urotensin-2 receptor; experiment: Modulation of urotensin-2 receptor in Sprague-Dawley rat thoracic aortic ring assessed as human urotensin-2 pEC50 for induction of aortic ring contraction at 14 uM preincubated for 15 mins followed by human urotensin-2 addition (Rvb = 8.71 +/- 0.08 no unit)
Urotensin-2 receptor [20] = target: T1, Urotensin-2 receptor; experiment: Modulation of urotensin-2 receptor in Sprague-Dawley rat thoracic aortic ring assessed as urotensin-2 related peptide EC50 for induction of aortic ring contraction at 14 uM preincubated for 15 mins followed by urotensin-2 related peptide addition (Rvb = 13 nM)
Urotensin-2 receptor [21] = target: T1, Urotensin-2 receptor; experiment: Modulation of urotensin-2 receptor in Sprague-Dawley rat thoracic aortic ring assessed as human urotensin-2 EC50 for induction of aortic ring contraction at 4 uM preincubated for 15 mins followed by human urotensin-2 addition (Rvb = 1.9 nM)
Urotensin-2 receptor [22] = target: T1, Urotensin-2 receptor; experiment: Modulation of urotensin-2 receptor in Sprague-Dawley rat thoracic aortic ring assessed as human urotensin-2 EC50 for induction of aortic ring contraction at 1 uM preincubated for 15 mins followed by human urotensin-2 addition (Rvb = 1.9 nM)
Urotensin-2 receptor [23] = target: T1, Urotensin-2 receptor; experiment: Modulation of urotensin-2 receptor in Sprague-Dawley rat thoracic aortic ring assessed as human urotensin-2 pEC50 for induction of aortic ring contraction at 4 uM preincubated for 15 mins followed by human urotensin-2 addition (Rvb = 8.71 +/- 0.08 no unit)
Urotensin-2 receptor [24] = target: T1, Urotensin-2 receptor; experiment: Modulation of urotensin-2 receptor in Sprague-Dawley rat thoracic aortic ring assessed as human urotensin-2 pEC50 for induction of aortic ring contraction at 1 uM preincubated for 15 mins followed by human urotensin-2 addition (Rvb = 8.71 +/- 0.08 no unit)

| Compound | EC50 (Urotensin-2 receptor [1]) [nM] | EC50 (Urotensin-2 receptor [2]) [nM] | EC50 (Urotensin-2 receptor [3]) [nM] | EC50 (Urotensin-2 receptor [4]) [nM] | further results |
| --- | --- | --- | --- | --- | --- |
| NCCC[C@@H]1N[C@H](c2cccc3ccccc23)c2[nH]c(C(=O)O)cc2N(CCc2ccc(O)cc2)C1=O | 4.6 | 5.7 | 4.5 | 5.6 |  |
| NCCCC[C@@H]1N[C@@H](c2ccc3ccccc3c2)c2[nH]c(C(=O)O)cc2N(CCc2ccc(O)cc2)C1=O | 8.7 | 1.5 | 8.7 | 1.5 |  |
| NCCCC[C@@H]1N[C@H](c2ccc3ccccc3c2)c2[nH]c(C(=O)O)cc2N(CCc2ccc(O)cc2)C1=O | 8.3 | 5 | 8.2 | 4.9 |  |
| NCCCC[C@@H]1N=C(c2ccc(-c3ccccc3)cc2)c2[nH]c(C(=O)O)cc2N(CCc2ccc(O)cc2)C1=O |  |  |  |  | EC50 [5]: 6.6 nM; EC50 [6]: 6.5 nM; EC50 [7]: 12 nM; EC50 [8]: 12 nM |
| NCCCC[C@@H]1N=C(c2cccc3ccccc23)c2[nH]c(C(=O)O)cc2N(CCc2ccc(O)cc2)C1=O |  |  |  |  | EC50 [9]: 7.8 nM; EC50 [10]: 7.8 nM; EC50 [11]: 5.3 nM; EC50 [12]: 5.4 nM |
| NCCC[C@@H]1N[C@H](c2ccc(-c3ccccc3)cc2)c2[nH]c(C(=O)O)cc2N(CCc2ccc(O)cc2)C1=O |  |  |  |  | EC50 (Urotensin-2 receptor [13]): 8.1 nM; EC50 (Urotensin-2 receptor [14]): 4.3 nM; EC50 (Urotensin-2 receptor [15]): 4.3 nM; EC50 (Urotensin-2 receptor [16]): 8.1 nM |
| NCCCC[C@@H]1N[C@@H](c2ccc(-c3ccccc3)cc2)c2[nH]c(C(=O)O)cc2N(CCc2ccc(O)cc2)C1=O |  |  |  |  | EC50 (Urotensin-2 receptor [17]): 10 nM; EC50 (Urotensin-2 receptor [18]): 8.8 nM; EC50 (Urotensin-2 receptor [19]): 8.7 nM; EC50 (Urotensin-2 receptor [20]): 10 nM |
| NCCCC[C@@H]1N[C@H](c2ccc(-c3ccccc3)cc2)c2[nH]c(C(=O)O)cc2N(CCc2ccc(O)cc2)C1=O |  |  |  |  | EC50 (Urotensin-2 receptor [17]): 19 nM; EC50 (Urotensin-2 receptor [21]): 3.5 nM; EC50 (Urotensin-2 receptor [22]): 4.5 nM; EC50 (Urotensin-2 receptor [23]): 3.5 nM; EC50 (Urotensin-2 receptor [24]): 4.5 nM; EC50 (Urotensin-2 receptor [20]): 19 nM |
| NCCC[C@@H]1N[C@@H](c2cccc3ccccc23)c2[nH]c(C(=O)O)cc2N(CCc2ccc(O)cc2)C1=O | 3.6 | 4.8 | 3.7 | 4.8 |  |
| NCCCC[C@@H]1N=C(c2ccc3ccccc3c2)c2[nH]c(C(=O)O)cc2N(CCc2ccc(O)cc2)C1=O | 21 | 4 | 21 | 4.7 |  |
| NCCC[C@@H]1N=C(c2ccc3ccccc3c2)c2[nH]c(C(=O)O)cc2N(CCc2ccc(O)cc2)C1=O | 6.8 | 9.5 | 6.8 | 9.3 |  |
| NCCC[C@@H]1N=C(c2cccc3ccccc23)c2[nH]c(C(=O)O)cc2N(CCc2ccc(O)cc2)C1=O | 12 | 2.7 | 12 | 2.6 |  |
| NCCC[C@@H]1N=C(c2ccc(-c3ccccc3)cc2)c2[nH]c(C(=O)O)cc2N(CCc2ccc(O)cc2)C1=O | 23 | 12 | 23 | 12 |  |
